Source: ChEMBL document CHEMBL1121556, “Structure-activity relationships in a series of newly synthesized 1-amino-substituted ellipticine derivatives” (J Med Chem, 1980)
pIC50: −log10 of the molar value. One block for each molecule: values may come before it.

Columns and labels:
[1] = system: Mus musculus; test: In vivo evaluation of antitumor activity on L1210 leukemia cells at the dose 10 mg/kg administered intraperitoneally 1 day after 10 e5 L1210 leukemia cells and increase in life span; assay type: functional; conditions: L1210, ip, 24 h, route intraperitoneal
[2] = system: Mus musculus; test: In vivo evaluation of antitumor activity on L1210 leukemia cells at the dose 10 mg/kg administered intraperitoneally 1 day after 10 e5 L1210 leukemia cells and Mean survival time; assay type: functional; conditions: route intraperitoneal
[3] = system: Friend leukemia cells (Mus musculus); test: In vitro concentration required for growth inhibition of murine Friend leukemia cell; conditions: read-out: ID50 (the source's name)
[4] = system: Mus musculus; test: In vivo acute toxicity (lethal dose) against mice by intraperitoneal administration; assay type: organism-based; conditions: ip
In short: (§1)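 Mice (ICFW, C3H or B6D2 F1; 6-8 weeks; 22-24 g) in five groups of six. Drug dissolved in acidified saline (equimolar acetic acid) and given as a single ip or iv dose of 2, 5, 10, 25 or 50 mg/kg. Mortality observed over 30 days to set the lethal dose (LD100) and the highest nonlethal dose (LD0).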

[5] = system: Mus musculus; test: In vivo acute toxicity (nonlethal dose) against mice by intraperitoneal administration; assay type: organism-based; conditions: ip; in short: as §1
[6] = system: Mus musculus; test: In vivo antitumor activity on L1210 leukemia cells at the dose 10 mg/kg administered intraperitoneally 1 day after 10 e5 L1210 leukemia cells and range of deaths; assay type: functional; conditions: route intraperitoneal
[7] = system: Mus musculus; test: In Vivo evaluation for the antitumor activity on grafted tumor friend cells at the dose 20 mg/kg and Increase in the life span was determined; assay type: functional
In short: (§2)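 Friend tumor cells, 10^6, injected iv into syngeneic mice. Mice randomized in groups of 16. Drug dissolved in acidified saline (equimolar acetic acid) and given as a single iv dose 3 days after inoculation. Median survival time recorded. %ILS = (treated median survival − control median survival)/control median survival × 100.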

[8] = system: Mus musculus; test: In vivo antitumor activity on L1210 leukemia cells at the dose 15 mg/kg administered intraperitoneally estimated as range of deaths; assay type: functional; conditions: route intraperitoneal
[9] = system: Mus musculus; test: In Vivo antitumor activity on grafted tumor friend cells at the dose 20 mg/kg and decrease in intravenous 10 e 6 cells and median survival time; assay type: functional; in short: as §2
[10] = system: Nucleic Acid; test: (§3) Apparent association constant towards DNA at concentration of 10e-7/M; assay type: nucleic-acid assay; conditions: Bos taurus
In short: (§4)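 Association constants for DNA binding were derived from absorption changes of calf thymus DNA at 6 × 10^-7 M, expressed as mononucleotide concentration. The buffer was 50 mM Tris-HCl, pH 7.4, with 0.1 M NaCl.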

[11] = system: Mus musculus; test: In vivo acute toxicity (lethal dose) against mice by intravenous administration; assay type: organism-based; in short: as §1
[12] = system: Nucleic Acid; test: B app constant towards DNA; assay type: nucleic-acid assay; conditions: Bos taurus; in short: as §4
[13] = system: Mus musculus; test: In vivo evaluation for the antitumor activity on L1210 leukemia cells at the dose 15 mg/kg administered intraperitoneally estimated as increase in life span; assay type: functional; conditions: L1210, ip, route intraperitoneal
[14] = system: Mus musculus; test: In vivo evaluation for the antitumor activity on L1210 leukemia cells at the dose 15 mg/kg administered intraperitoneally estimated as Mean survival time; assay type: functional; conditions: route intraperitoneal
[15] = system: Mus musculus; test: In vivo acute toxicity (nonlethal dose) against mice by intravenous administration; assay type: organism-based; in short: as §1
[16] = system: Nucleic Acid; test: Apparent association constant towards DNA at concentration of 10e-7/M.; assay type: nucleic-acid assay; conditions: Bos taurus; in short: as §4
[17] = system: Mus musculus; test: In vivo evaluation of antitumor activity on L1210 leukemia cells at the dose 15 mg/kg administered intraperitoneally 1 day after 10 e5 L1210 leukemia cells and Mean survival time; assay type: functional; conditions: route intraperitoneal
[18] = system: Mus musculus; test: In vivo evaluation of antitumor activity on L1210 leukemia cells at the dose 15 mg/kg administered intraperitoneally 1 day after 10 e5 L1210 leukemia cells and increase in life span; assay type: functional; conditions: L1210, ip, 24 h, route intraperitoneal
[19] = system: Mus musculus; test: In vivo antitumor activity on L1210 leukemia cells at the dose 15 mg/kg administered intraperitoneally 1 day after 10 e5 L1210 leukemia cells and range of deaths; assay type: functional; conditions: route intraperitoneal
[20] = system: Nucleic Acid; test: Apparent association constant towards DNA at concentration of […].; assay type: nucleic-acid assay; conditions: Bos taurus; in short: as §4
[21] = system: Mus musculus; test: In vivo leukemia cells at the dose 2.5 mg/kg administered intraperitoneally 1 day after 10 e5 L1210 leukemia cells and Mean survival time; assay type: functional; conditions: route intraperitoneal
[22] = system: Mus musculus; test: In vivo antitumor activity on L1210 leukemia cells at the dose 2.5 mg/kg administered intraperitoneally 1 day after 10 e5 L1210 leukemia cells and range of deaths; assay type: functional; conditions: route intraperitoneal
[23] = system: Mus musculus; test: In vivo evaluation of antitumor activity on L1210 leukemia cells at the dose 2.5 mg/kg administered intraperitoneally 1 day after 10 e5 L1210 leukemia cells and increase in life span; assay type: functional; conditions: L1210, ip, 24 h, route intraperitoneal
[24] = system: Nucleic Acid; test: as §3; assay type: nucleic-acid assay; conditions: Bos taurus; remark: listed apart in the source
In short: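 Apparent association constant from absorption changes of 6 × 10^-7 M calf thymus DNA (as mononucleotide concentration) in 50 mM Tris-HCl, pH 7.4, 0.1 M NaCl.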

[25] = system: Mus musculus; test: In vivo evaluation of antitumor activity on L1210 leukemia cells at the dose 15 mg/kg administered intraperitoneally 1 day after 10 e5 L1210 leukemia cells and increase in life span;(P<0.001); assay type: functional; conditions: L1210, ip, 24 h, route intraperitoneal
[26] = system: Mus musculus; test: In Vivo antitumor activity on grafted tumor friend cells at the dose 5 mg/kg and decrease in intravenous 10 e 6 cells and median survival time was determined; assay type: functional; in short: as §2
[27] = system: Mus musculus; test: In vivo evaluation of antitumor activity on L1210 leukemia cells at the dose 5 mg/kg administered intraperitoneally 1 day after 10 e5 L1210 leukemia cells and Mean survival time; conditions: route intraperitoneal

SMILES: COc1ccc2[nH]c3c(C)c4ccnc(NCCCN)c4c(C)c3c2c1
- ILS at 10 mg/kg [1]: 14%
- MST [2]: 12.2 days
- pIC50 [3]: 7.00
- LD100 [4]: 20 mg/kg
- LD0 [5]: 10 mg/kg
- Range of deaths [6]: 14 days

SMILES: CCN(CC)CCCNc1nccc2c(C)c3[nH]c4ccc(OC)cc4c3c(C)c12 [RETELLIPTINE]
- pIC50 [3]: 6.52
- ILS at 20 mg/kg [7]: 24.7%
- Range of deaths [8]: 35 days
- MST [9]: 10.6 days
- K app [10]: 3.15e+07 M⁻¹
- LD100 [11]: 60 mg/kg
- Bapp [12]: 0.16
- LD100 [4]: 60 mg/kg
- LD0 [5]: 15 mg/kg
- ILS at 15 mg/kg [13]: 134%
- MST [14]: 25 days
- LD0 [15]: 20 mg/kg

SMILES: COc1ccc2[nH]c3c(C)c4ccnc(NCCCN5CCN(CCCN)CC5)c4cc3c2c1
- pIC50 [3]: 6.70
- LD100 [11]: 2.5 mg/kg
- LD100 [4]: 50 mg/kg
- LD0 [5]: 25 mg/kg
- LD0 [15]: < 1 mg/kg

SMILES: CCN(CC)CCCC(C)Nc1nccc2c(C)c3[nH]c4ccc(OC)cc4c3cc12 (configuration not stated)
- pIC50 [3]: 6.30
- MST [17]: 12.5 days
- ILS at 15 mg/kg [18]: 8.7%
- LD100 [4]: 30 mg/kg
- LD0 [5]: 1.5 mg/kg
- Range of deaths [19]: 14 days

SMILES: Cc1c2ccnc(NCCN(C)C)c2cc2c1[nH]c1ccc(O)cc12
- pIC50 [3]: 7.52
- MST [21]: 16 days
- Range of deaths [22]: 20 days
- LD100 [4]: 5 mg/kg
- LD0 [5]: 2.5 mg/kg
- ILS at 2.5 mg/kg [23]: 26%

SMILES: CCN(CC)CCCNc1nccc2c(C)c3[nH]c4ccc(O)cc4c3cc12
- K app [24]: 3.7e+07 M⁻¹
- pIC50 [3]: 7.70
- ILS at 20 mg/kg [7]: 29.4%
- LD100 [11]: 15 mg/kg
- ILS at 15 mg/kg [25]: 49.5%
- Bapp [12]: 0.11
- LD100 [4]: 15 mg/kg
- LD0 [5]: 5 mg/kg
- MST [26]: 11 days
- LD0 [15]: 5 mg/kg
- MST [27]: 16 days
- Range of deaths [19]: 18 days

More lines, now with the values ahead:

- pIC50 [3]: 4.52
SMILES: COc1ccc2[nH]c3c(C)c4ccnc(N5CCCCC5)c4cc3c2c1

- pIC50 [3]: 6.10
- Bapp [12]: 0.11
- K app [16]: 3.5e+07 M⁻¹
SMILES: COc1ccc2[nH]c3c(C)c4ccnc(NCCCCCCN)c4cc3c2c1

- pIC50 [3]: 6.30
- Bapp [12]: 0.15
- K app [16]: 4.5e+07 M⁻¹
SMILES: COc1ccc2[nH]c3c(C)c4ccnc(NCCCCCN)c4cc3c2c1

- pIC50 [3]: 5.70
SMILES: COc1ccc2[nH]c3c(C)c4ccnc(Nc5ccc(NS(C)(=O)=O)cc5)c4cc3c2c1

- pIC50 [3]: 6.10
- K app [10]: 2.8e+07 M⁻¹
- Bapp [12]: 0.11
SMILES: COc1ccc2[nH]c3c(C)c4ccnc(NCCN(C)C)c4cc3c2c1

- pIC50 [3]: < 4.00
SMILES: COc1ccc2[nH]c3c(C)c4cc[n+](C)c(N(C)C)c4cc3c2c1

- K app [20]: 3.15e+07 M⁻¹
- pIC50 [3]: 6.00
- Bapp [12]: 0.09
SMILES: COc1ccc2[nH]c3c(C)c4ccnc(NCCCN(C)C)c4cc3c2c1
